The list is not random: actives were taken first. Their share in the collection is about 2.3%.
EWS-Fli block – inhibitors of EWS/Fli oncoprotein transcriptional activity; A673 NR0B1-luciferase reporter, viability-normalised; inhibition, % at 12.6 µM; AID 651661; 0.67% of 350,000 active;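 active means mean inhibition of at least 50% after viability correction, with every replicate also passing that limit; inconclusive means mean reaches 50% but only one of two replicates passes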;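 further: firefly luciferase signal divided by Alamar Blue viability fluorescence both relative to DMSO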
Xi reactivation – activators of X-chromosome reactivation in mouse fibroblasts. XiGFP mouse fibroblasts, % GFP-positive cells imaging, 3 d; cells co-treated with 5-aza-dC sensitizer; scaled so ellipticine positive control = 100%. activation, % at 7.58 µM. 0.055% of 360,000 active. AID 743238;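 active means mean normalized replicate activation at least 10% and every replicate at or above 10%; inconclusive means only one of the two criteria met; inactive means mean below 10% and not all replicates reach 10%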;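 further: 0% = median of on-plate neutral control wells and 100% = ellipticine 6 µM median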
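System: SV40-immortalized XiGFP fibroblast cells, line 68-5-11 / Incubation: 3-day compound exposure, then 15 min fixation at room temperature / Compound: single concentration per compound, delivered by pin transfer / Buffer or medium: DMEM plus 5-aza-dC sensitizer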
TWEAK Fn14 block – inhibitors of TWEAK-Fn14 interaction signaling; inhibition, % at 10 µM; TWEAK-stimulated Fn14 reporter cells, luciferase luminescence, 8 h; AID 1159606; 2% of 360,000 active; in the data active means inhibition above about 50%
FN deposition inh – fibronectin deposition inhibition; AH1F fibroblasts, Alexa488-fibronectin deposition fluorescence, overnight; inhibition, % at 12.6 µM; 0.086% of 350,000 active;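 active means mean inhibition across replicates of 30% or more, regardless of how many single replicates reach that level; inconclusive means mean under 30% yet at least half of replicates reach 30%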;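 further: positive control wells lacked labelled fibronectin entirely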
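Material: AH1F fibroblast monolayer depositing Alexa488-labelled fibronectin into matrix / Amount: 10000 AH1F cells per well / Signal: fluorescence 485/525 nm / Medium: DMEM, 2% serum / Compound: single dose, pinned / Incubation: 1 h cell adhesion before compound, then overnight fibronectin incubation / Reagent: Alexa488-FN, 24 nM final / Read-out: inhibition of fibronectin deposition signal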
LGR2 antag – blocks bursicon-induced cAMP signaling via Drosophila LGR2. inhibition, % at 9.99 µM. 0.35% of 380,000 active. HEK293 LGR2, CRE-luciferase, bursicon-stimulated, 4 h;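 active means drop in luminescence signal, shown as inhibition above about 50% in the replicate tests, limit read from the data, passing the limit was not always enough; inconclusive means probably only some replicates passing the limit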;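 further: agonist challenge used bursicon conditioned medium at about half maximal strength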
TROY NFkB inh – TROY signaling inhibition; 0.98% of 360,000 active; Q293 LMP1-TROYcd NF-kB luciferase reporter, 4 h; inhibition, % at 10 µM;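 active means compounds whose plate-normalised and pattern-corrected inhibition of the luciferase reporter signal at the single screening dose is 50% or more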
* = called active by the depositor; ? = inconclusive; nt = no result given.

SMILES	EWS-Fli block	Xi reactivation	TWEAK Fn14 block	FN deposition inh	LGR2 antag	TROY NFkB inh
COc1cc(Nc2ncc3c(n2)CCN(C(=O)Nc2ccc(C(C)C)cc2)C3)cc(OC)c1OC	0.8	-0.1	22.4	9.5	16.4	38.3
c1ccc(COc2ccc(CN3CCN(c4ccccn4)CC3)cc2)cc1	nt	nt	14.8	nt	nt	57.2*
COC(=O)C1C=CC(OC2OC(COC(C)=O)C(OC(C)=O)C(OC(C)=O)C2OC(C)=O)n2c(=O)n(-c3ccccc3)c(=O)n21 (stereo unspecified)	-3.7	1.0	54.9*	4.0	?	-7.5
CN(C(=O)c1cccc(NC(=O)Cc2ccc(NC(=O)C3CCCN(C(=O)CCc4ccccc4)C3)cc2)c1)C1CCCC1 (stereo unspecified)	5.2	0.2	53.4*	nt	16.2	47.3
Cc1ccc(Nc2nc(-c3c(C)nc4ccccn34)cs2)cc1	nt	nt	94.5*	nt	12.6	59.0*
CO[C@H]1CN(C)C(=O)c2ccc(NC(=O)c3ccccc3)cc2OC[C@@H](C)N(C(=O)CN(C)C)C[C@@H]1C	2.0	0.5	nt	2.7	-17.8	nt
C[C@H]1CN([C@@H](C)CO)C(=O)c2cc(NC(=O)CCC(F)(F)F)ccc2O[C@@H]1CN(C)C	-3.4	0.1	nt	nt	11.4	nt
COc1cnn(-c2ccccc2)c(=O)c1N(C)C	nt	nt	32.1	-2.4	nt	54.1*
CC(=O)O[C@H]1C(=O)[C@@]2(C)C([C@H](OC(=O)c3ccccc3)[C@]3(O)C[C@H](OC(=O)[C@H](O)[C@@H](NC(=O)c4ccccc4)c4ccccc4)C(C)=C1C3(C)C)[C@]1(OC(C)=O)CO[C@@H]1C[C@H]2O (stereo partly specified)	54.5*	nt	37.0	nt	6.8	6.0
C[C@H]1CN([C@@H](C)CO)C(=O)CCCn2cc(nn2)CO[C@H]1CN(C)Cc1ccc(-c2ccccc2)cc1	-6.1	0.3	nt	-4.7	6.1	nt
COc1ccc(-n2cc(C(=O)c3ccccc3O)cn2)cc1	22.0	0.4	60.9*	-6.3	?	48.5
CC(=O)OCC1OC(n2cc(F)c(=O)[nH]c2=O)C(OC(C)=O)C1OC(C)=O (stereo unspecified)	5.4	0.2	15.1	-13.4	2.7	0.6
O[C@@H]1CN(CC2CCCCC2)[C@@H](c2ccccc2)C[C@H]1n1cc(C2CC2)nn1	6.8	-0.1	4.2	11.1	18.5	-3.0
CCCC#Cc1ccc([C@H]2[C@@H](CO)N3C(=O)CN(C(=O)Nc4ccc(F)cc4)C[C@@H]23)cc1	nt	0.5	nt	nt	19.6	nt
CCOC(=O)c1nn(-c2ccc3c(c2)CCN3C(C)=O)cc1O	-7.2	nt	65.3*	nt	46.4	19.6
O=C1OC(c2ccc3ccccc3c2O)(c2ccc3ccccc3c2O)c2ccccc21	-35.3	0.0	95.4*	nt	-27.7	66.2*
C=C1C(=O)C23CCC4C(C)(C(=O)OC)CCCC4(C)C2CCC1(O)C3 (stereo unspecified)	56.0*	4.1	98.2*	36.9*	nt	87.6*
CC(C)NC(=O)Nc1cccc2c1O[C@@H](CN(C)S(=O)(=O)c1cn(C)cn1)[C@H](C)CN([C@H](C)CO)C2=O	-2.7	0.0	nt	1.0	6.9	nt
Nc1nc(N)nc(-c2ccc(Cl)c(Cl)c2)n1	-128.7	-0.1	60.1*	11.5	27.3	-3.2
CCN1CCN(Cc2ccc(NC(=O)c3cc(NC(=O)c4cc(C)on4)cc(OC)c3)cc2C(F)(F)F)CC1	9.7	0.0	0.2	7.4	-1.7	2.3
COC(=O)c1c2oc(c1C(=O)OC)C(=O)N[C@@H](Cc1ccccc1)Cn1cc(nn1)CNC(=O)[C@@H](Cc1ccccc1)NC(=O)N[C@@H](CO)CC2	-6.2	nt	nt	nt	nt	nt
CO[C@@H]1CN(C)C(=O)c2cc(NC(=O)NC(C)C)ccc2OC[C@H](C)N(Cc2ccc(-c3ccccn3)cc2)C[C@@H]1C	3.0	0.5	nt	11.9	-6.8	nt
COc1cc(C(=O)Nc2cc(C)ccn2)ccc1OCC(=O)N1CCOCC1	nt	0.1	92.5*	nt	7.7	14.4
Cc1cccc(C)c1Nc1nc2ccccc2o1	-2.8	0.0	6.8	nt	nt	8.4
Cc1nn(C)c(C(=O)Nc2ccc(S(=O)(=O)NC34CC5CC(CC(C5)C3)C4)cc2)c1Br	nt	nt	44.6	nt	nt	51.5*
SMILES	EWS-Fli block	Xi reactivation	TWEAK Fn14 block	FN deposition inh	LGR2 antag	TROY NFkB inh
O=C(Nc1ccc(S(=O)(=O)Nc2nccs2)cc1)c1cccc(N2C(=O)c3ccccc3C2=O)c1	4.2	0.0	8.2	1.3	11.5	-2.7
COc1ccc(S(=O)(=O)Nc2ccc3c(c2)C(=O)N([C@H](C)CO)C[C@H](C)[C@@H](CN(C)C(=O)Cc2ccccc2)OCCCC[C@H](C)O3)cc1	4.6	-0.1	nt	nt	-13.2	nt
O=C(NCc1cccnc1)/C(=C/c1ccc(-c2cccc(C(F)(F)F)c2)o1)NC(=O)c1ccccc1	nt	nt	31.2	1.2	nt	3.2
CCOc1ccccc1CNC(=O)C1CCCN(c2nnc(C)c3c(C)n(-c4ccccc4)nc23)C1 (stereo unspecified)	63.1*	0.0	11.1	10.6	-12.8	30.8
N#C/C(=C\c1cc2ccccc2nc1N1CCOCC1)C(=O)Nc1ccc(N2CCOCC2)cc1	11.0	0.0	23.3	5.2	5.7	57.7*
COc1cc(-c2cc3nc(NCCOc4ccccc4)ccn3n2)cc(OC)c1OC	46.4	0.1	58.3*	4.4	-4.9	22.6
COc1cccc(NC(=O)N(C)C[C@@H]2Oc3cc(C#CC4(O)CCCC4)ccc3S(=O)(=O)N([C@@H](C)CO)C[C@@H]2C)c1	-0.3	-1.0	nt	-3.8	-23.4	nt
C[C@@H]1CN([C@H](C)CO)C(=O)c2cc(NS(=O)(=O)c3ccccc3)ccc2O[C@H]1CN(C)Cc1ccc(C(=O)Nc2ccccc2N)cc1	29.6	0.1	nt	nt	-3.7	nt
CCOC(=O)c1sc(NC(=O)c2cncc(Br)c2)nc1C	-53.2	nt	nt	nt	-25.5	nt
C[C@@H]1CN([C@H](C)CO)C(=O)c2cc(NC(=O)C3CCCCC3)ccc2O[C@H]1CN(C)C(=O)Nc1cccc2ccccc12	2.7	0.1	nt	nt	15.5	nt
Cc1cccc(/C(N)=N/OC(=O)c2ccc3c(c2)OCO3)c1	nt	0.1	62.8*	1.1	53.6*	42.6
Cc1noc(C)c1NC(=O)N(C)C[C@H]1Oc2ccc(NS(=O)(=O)c3ccc(F)cc3)cc2CC(=O)N([C@H](C)CO)C[C@@H]1C	nt	0.0	nt	nt	nt	nt
C=CCn1c(NCCO)nc2sc3c(c2c1=O)CCC3	16.8	0.0	-9.9	36.9*	-11.0	1.6
Cc1noc(C)c1NC(=O)N[C@H]1C=C[C@@H](CC(=O)NCc2ccc(Cl)c(Cl)c2)O[C@@H]1CO	2.8	-0.1	nt	-3.0	4.2	nt
C=CCSc1nnc(NC(=O)COc2ccccc2)s1	-14.3	0.0	-8.6	34.0*	-10.0	-43.8
COc1cc(C(=O)NCCOc2cc(C)cc(C)c2)cc(OC)c1OC	53.0*	0.1	30.7	4.7	2.5	-13.8
Cc1cc(C(=O)COC(=O)c2cccc(O)c2)c(C)n1C1CC1	-27.5	-0.2	54.1*	2.2	72.7*	-10.1
CC1(Cc2cccc(F)c2)C(=O)Nc2ccc(-c3cccnc3)cc21 (stereo unspecified)	-5.8	0.2	78.8*	9.9	19.2	40.6
O=C(NCc1ccccc1)[C@@H]1[C@@H](CO)[C@@H]2Cn3c(ccc(/C=C/c4ccccc4)c3=O)[C@H]1N2CC1CC1	3.8	0.7	nt	nt	3.0	nt
COc1ccc2nc(NC(=O)C3CCCN(S(=O)(=O)c4cccs4)C3)sc2c1 (stereo unspecified)	nt	nt	16.6	nt	nt	21.5
C=C1CC(COc2ccc3c(C)c(Cl)c(=O)oc3c2)(c2ccccc2)OC1=O (stereo unspecified)	?	-0.1	83.5*	8.2	49.3*	76.4*
O=C(Nc1ccccc1Cl)c1ccc(C(=O)Nc2ccccc2Cl)cc1	4.3	-0.2	-3.0	0.3	2.2	62.0*
COc1ccc(S(=O)(=O)N(C(=O)c2ccncc2)c2ccc3oc4c(c3c2)CCCC4)cc1	5.2	0.0	50.7*	4.3	18.2	44.1

Screening results as filed in PubChem.
